NALP1 yeast inh: inhibitors of NALP1 inflammasome in yeast; S. cerevisiae NALP1/ASC/caspase-1 growth, X-gal OD620, 72 h; inhibition, % at 10 µM; actives 0.61% (n = 280,000); in the data active = inhibition mostly above about 24%, no sharp cut-off; inactive = mostly below about 32%
ALR H2O2 inh: blocks human ALR sulfhydryl oxidase activity; P55789; purified ALR, DTT oxidation, H2O2 HRP-luminol luminescence; inhibition, % (concentration not given with the values); actives 3.8% (n = 290,000); AID 485317;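 active = mean replicate inhibition above about 79%, with every replicate also reaching it, limit read from the data; inconclusive = only one of the two criteria met; inactive = mean below limit and not every replicate reaching it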
Target sequence (P55789 whole entry, looked up): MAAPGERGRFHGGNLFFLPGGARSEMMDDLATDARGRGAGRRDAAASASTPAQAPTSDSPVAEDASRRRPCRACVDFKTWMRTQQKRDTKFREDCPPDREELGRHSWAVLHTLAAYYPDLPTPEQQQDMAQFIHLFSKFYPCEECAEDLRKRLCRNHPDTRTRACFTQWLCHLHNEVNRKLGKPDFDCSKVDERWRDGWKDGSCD
NLRP3 yeast inh: NALP3 inhibition in yeast; Yeast reconstituted NLRP3/ASC/caspase-1, beta-gal luminescence, 24 h; inhibition, % at 10 µM; actives 0.39% (n = 330,000); AID 2825;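 active = inhibition of 50% or more; inactive = inhibition below 50%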;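 note: plate controls were induced DMSO wells for no effect and uninduced yeast grown without galactose for full effect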
ATG4B inh: ATG4B (human) cysteine protease inhibition; Q9Y4P1; ATG4B cleavage of LC3-PLA2, NBD-HPC fluorescence, 1 h; inhibition, % at 8.33 µM; actives 0.51% (n = 340,000); AID 504462; in the data active = inhibition above about 40%
Target sequence (Q9Y4P1 whole entry, looked up): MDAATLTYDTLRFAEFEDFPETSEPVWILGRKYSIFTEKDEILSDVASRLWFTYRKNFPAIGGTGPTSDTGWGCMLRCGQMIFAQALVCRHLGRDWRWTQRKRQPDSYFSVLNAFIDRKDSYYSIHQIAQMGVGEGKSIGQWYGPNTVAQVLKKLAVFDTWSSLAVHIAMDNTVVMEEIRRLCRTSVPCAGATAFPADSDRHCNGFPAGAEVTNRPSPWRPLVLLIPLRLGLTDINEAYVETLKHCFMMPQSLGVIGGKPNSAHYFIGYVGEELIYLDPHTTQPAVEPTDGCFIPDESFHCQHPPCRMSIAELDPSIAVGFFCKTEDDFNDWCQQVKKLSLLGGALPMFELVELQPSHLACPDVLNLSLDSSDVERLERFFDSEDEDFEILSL
UCH37 inh: inhibitors of human deubiquitinating enzyme UCH37 | purified proteasome/UCH37, Ub-AMC cleavage fluorescence | inhibition, % (test concentration not listed) | actives 0.33% (n = 330,000) | AID 588478;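 active = mean inhibition over replicate wells above about 20%, limit read from the data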;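 note: 0% = compound-free wells with enzyme and 100% = wells lacking proteasome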
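Reagent: Ub-AMC substrate; assay system: Proteasome-associated human UCH37 deubiquitinase; controls: no-proteasome and no-compound wells; read-out: % inhibition of Ub-AMC cleavage fluorescence; timing: 30 min preincubation with enzyme, 25 min cleavage at room temperature; signal: AMC fluorescence from Ub-AMC cleavage, excitation 355 nm, emission 460 nm; buffer or medium: Tris-HCl pH 7.4 plus ovalbumin, ATP-MgCl2, DTT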
Calb FLC: affects C. albicans growth with fluconazole; C. albicans CaCi-2 + fluconazole, Alamar Blue growth, 48 h; actives 0.57% (n = 300,000); growth inhibition, % (test concentration not listed); AID 1979;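 active = growth inhibition above about 58% in most replicates, limit read from the data, passing the limit was not always enough; inconclusive = exactly half the replicates above a set limit; inactive = most replicates below a set limit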;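 note: all wells also contain fluconazole at 8 µg/ml as a sub-toxic cotreatment; 0% = median of DMSO wells and 100% = median of geldanamycin control wells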
The depositor's hits bear a star; u = inconclusive; x = no result given. Hits are enriched below; roughly 4.8% of the tested compounds scored in any of these assays.

SMILES	NALP1 yeast inh	ALR H2O2 inh	NLRP3 yeast inh	ATG4B inh	UCH37 inh	Calb FLC
COc1ccc(C(O)P(=O)(OC(C)C)OC(C)C)cc1OC (configuration not stated)	x	x	6	0	0	-3
CCCOc1ccc(C(=O)NN=Cc2c[nH]c3ccc(Br)cc23)cc1	x	x	x	x	-4	x
CCCCn1c(NC(=O)c2ccco2)c(S(=O)(=O)c2ccc(C)cc2)c2nc3ccccc3nc21	16	x	x	-3	-206	48
COc1ccc(OCC(=O)N/N=C/c2ccc(N(C)C)cc2)cc1	-5	98*	20	-8	x	-11
COc1cccc(-c2nc(CS(=O)(=O)CC(=O)NCCCN3CC(C)CC(C)C3)c(C)o2)c1 (configuration not stated)	-3	90*	6	5	3	-3
O=C(Nc1ccc(Nc2ccccc2)cc1)C1CC1	x	100*	34	-9	1	-21
C[C@@]12CCC3[C@@](CCC4[C@@]3(C)CCC[C@@]4(C)C(=O)N3CCOCC3)(CC1=O)C2 (some centres not stated)	x	-1	30	-6	-29	x
O=C1CC(c2ccc(O)cc2)Oc2cc(O)cc(O)c21 (configuration not stated)	20	99*	14	1	4	6
CSc1ccc(NC(=O)CSc2nc3[nH]c(=O)cc(O)c3s2)cc1	x	99*	6	4	6	x
Cc1ccc(S(=O)(=O)NN2C(=O)/C(=C/c3ccc(C(=O)O)cc3)SC2=S)cc1	24	5	13	3	21*	3
O=C(O)CN1C(=O)/C(=C\c2cc(Br)ccc2OCc2ccc([N+](=O)[O-])cc2)SC1=S	3	83*	16	5	20*	14
Cc1ccc(C(=O)OCC(=O)NC(C)c2ccccc2)s1 (configuration not stated)	x	-4	16	-2	0	x
Cc1cc(C=NNC(N)=S)c(C)n1-c1ccc(Br)cc1	x	x	x	x	-3	x
Cc1ccc2c(=O)cc(C(F)F)oc2c1	41*	x	2	-5	5	u
COc1ccc(-c2nnc(NC(=O)c3ccc(S(=O)(=O)N4CCc5ccccc5C4)cc3)o2)cc1	-4	-12	16	12	-4	97*
COc1ccccc1N1CCN(/N=C/c2cc(OC)c(O)c(OC)c2)CC1	14	99*	5	-5	x	5
CCOC(=O)c1[nH]c2ccc(C)cc2c1N	12	62	8	-10	-136	65
CCCNC(=O)CC(C)=NNC(=O)C(=O)Nc1ccccn1	x	x	x	x	2	x
Cc1cc(C(F)(F)F)c(C#N)c(SCC(=O)Nc2nc3cc(Br)ccc3s2)n1	24	0	21	-7	2	28
CC(C)n1c(NCc2cccs2)nc2ccccc21	5	98*	21	2	7	65
O=C(/C=C1\NC2(CCCC2)Cc2ccccc21)C(=O)NN=Cc1ccccc1O	x	x	x	x	6	x
CC(=NNC(=O)c1nnn(-c2nonc2N)c1C)c1ccc(OCc2ccccc2)cc1	x	x	x	x	-1	x
CC(CCc1ccc(O)cc1)N(C)CCc1ccccc1 (configuration not stated)	26*	36	25	2	0	-17
O=[N+]([O-])c1ccc(C=NNS(=O)(=O)c2ccc(F)cc2)o1	x	x	x	x	3	x
CC(=O)Nc1ccc(S(=O)(=O)N2CCN=C2SCc2cccnc2)cc1	17	98*	-8	0	6	8
SMILES	NALP1 yeast inh	ALR H2O2 inh	NLRP3 yeast inh	ATG4B inh	UCH37 inh	Calb FLC
NC(=NOC(=O)c1ccc(Cl)cc1)c1nonc1N	x	x	x	x	2	x
C/C(CCc1oc2c(Br)cc(Br)cc2c1-c1ccc(C)o1)=N\O	4	8	-5	12	x	-17
COc1ccc(-n2c(CCc3ccccc3)n[nH]c2=S)cc1	-31	10	26	-7	5	35
CCn1c(CSCc2ccc(F)cc2)nnc1SCC(=O)N1CCN(c2ccccc2)CC1	31	97*	-4	-6	7	21
O=[N+]([O-])c1cc(N=Nc2ccc3ccccc3c2)ccc1O	16	-4	x	7	4	9
O=c1c(-c2ccc(O)cc2)coc2cc(OC3OC(CO)C(O)C(O)C3O)cc(O)c12 (configuration not stated)	16	58	7	-6	4	10
CCOC(=O)c1ccc(N=Cc2nc(-c3ccccc3)oc2OC(C)=O)cc1	-14	94*	9	-5	7	34
CCCCOc1ccc(Br)cc1C(C)=NNC1=NCCN1	x	x	x	x	2	x
O=c1nccc(N/N=C/c2cccc(O)c2)[nH]1	1	52	-1	-1	x	-9
O=C1CC(N2CCN(c3ccc(O)cc3)CC2)C(=O)N1Cc1cccs1 (configuration not stated)	-27	99*	-2	-1	1	x
O=C(CCl)N1N=C(c2ccco2)CC1c1cccs1 (configuration not stated)	43	8	x	6	3	0
COc1cc(C=NS(=O)(=O)CCc2ccccc2)cc(OC)c1O	x	x	x	x	8	x
CCC(=O)NC(C)C(c1cccs1)N1CCN(c2ccccc2)CC1 (configuration not stated)	3	99*	-12	-11	3	1
CC(C)n1cc(/C=N/Nc2ccc(C(=O)O)cc2)c2ccccc21	10	100*	11	-8	x	-2
COc1ccc(-c2cn3ccccc3n2)cc1	12	-16	32	-10	-82	-1
CCC(=O)OCC(=O)c1c(N)n(Cc2ccccc2)c(=O)n(C)c1=O	32*	6	18	-2	4	24
CCc1ccc(N2CC(C(=O)N/N=C/c3cc([N+](=O)[O-])ccc3O)CC2=O)cc1 (configuration not stated)	-8	-1	21	2	x	106*
N#CC(=C(O)CN1CCOCC1)c1nc2ccccc2s1	x	x	x	x	11	x
Cc1ccc(/C=C(\C#N)C(=O)NCC2CCCO2)o1 (configuration not stated)	15	-4	13	-13	13	24
CC(=O)n1nc(-c2ccncc2)nc1SCC(=O)Nc1cccc(Cl)c1	-1	x	x	6	x	-3
Cc1ccc(C(C2=C(O)CC(C)(C)CC2=O)C2C(=O)CC(C)(C)CC2=O)o1 (configuration not stated)	9	97*	23	-1	4	5
CCOC(=O)c1sc(-c2ccc(C(F)(F)F)cc2)nc1O	32*	11	1	-2	-26	6
NS(=O)(=O)c1cccc(NC(=O)CSc2ncnc3ccccc23)c1	x	99*	-4	-3	11	-1
CC(=O)Nc1ccc(Nc2nc3ccccc3nc2NS(=O)(=O)c2ccccc2)cc1	x	98*	0	-6	7	16
O=C(C[n+]1ccccc1)NN=Cc1ccc(C(=O)O)cc1	x	x	x	x	1	x
CCn1c(-c2cc(-c3ccccc3)sc2N)n[nH]c1=S	-3	99*	36	-7	-3	19
COc1ccc(/C=N/Nc2ccc([N+](=O)[O-])cc2)cc1O	21	95*	49	-9	x	-19
COc1cccc(-c2cc(C(=O)N3C(C)CCCC3C)no2)c1 (configuration not stated)	43*	-3	10	-2	2	4
Oc1ccccc1C=NNC(=S)NC1CC2CCC1C2 (configuration not stated)	x	x	x	x	-1	x

Source: PubChem
